# Tests used:
# [1] = folding enthalpy; higher = less favourable; fluorescence melt of hairpins on a sequencing array, two-state fit; settings: sodium 0.088 M
# Procedure, shortened: (§1)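 Bootstrapped two-state fits yielded melting temperature and folding enthalpy for library hairpins. Cy3 fluorescence, with annealed Cy3 and quencher oligos, was imaged on a sequenced MiSeq flow cell in 50 mM Na-HEPES pH 8.0, 25 mM NaCl in 2.5 °C steps up to 60 °C, and normalised to pre-quench Cy3 and to control constructs. Four replicates were combined by inverse variance, and fitted temperatures were raised by 9.35 °C to match UV melts.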
# [2] = melting temperature; fluorescence melt of hairpins on a sequencing array, two-state fit, raised by 9.35 °C to match UV melts; settings: sodium 0.088 M
# Procedure, shortened: as §1
Sequence,folding enthalpy [1] [kcal/mol],Tm [2] [°C]
GCCATACCGAAAGGTGGC (((..(((....)))))),-24.4,53.4
GGTTAGGGAAACCTGATC (.(.(((....))).).),-11.7,31
GTACTCGAAAGAGCGTAC ((((((....)))..))),-10.7,28.5
GACAAGACGAAAGTCGTC (((..(((....)))))),-13.1,40.8
GAGACCGAAAGGTAACTC ((((((....)))..))),-12.3,39.7
GTACGCGAAAGCGAGTAC ((((((....)))..))),-13.8,41.1
GCACTAGAAATAGTGC ((((((....)))))),-33.6,55.4
GATCCGTTGCGGATC ((((((...)))))),-43,57.3
GCGAGTGCGAAAGCACGC (((..(((....)))))),-9.67,59
GATCTCGTACGAGATC ((((((....)))))),-39.7,61.7
GTTCACGAAAGTGAAC ((((((....)))))),-34.7,68.4
GCGACGCGAAAGCATGGC ((.(.((....)).).)),-9.76,40.4
GAGCCGGGAAACTGGCTC (((((.(....).))))),-36.2,63.3
GGATGTGGAAACACGTTC (.(.(((....))).).),-21.3,35.8
GGTTTGAAAAAACC (((((....))))),-25,46.3
GTAAATCGAAAGATATAC (((.(((....))).))),-12.1,29.7
GCGACCGGTCGC ((((....)))),-55.6,62
GGTTTCGGAAACGAGACC (((.(((....))).))),-33.1,50
GTATGCCGAAAGGCGTAC (((.(((....))).))),-26.2,63.4
GTGTAGGGAAACCTACGC (.(((((....))))).),-17.9,50
GCGATCCGAAAGGACCGC (((.(((....))).))),-36.1,63.2
GCTCGAACGAAAGTTAGC (((..(((....)))))),-12.1,31.5
GATCACTGCGTGATC ((((((...)))))),-26.3,61

Sequence,folding enthalpy [1] [kcal/mol],Tm [2] [°C]
GATTGGCCGAAAGGCATC (((..(((....)))))),-9.53,28.5
GAACAAGGAAACTTGTCC (.(((((....))))).),-15.4,31.3
GGGAGGGGAAACCCCCCC (((.(((....))).))),-38.7,53.3
GCCCTTGGAAACAAAGGC (((.(((....))).))),-28.2,35.3
CGCGGACGATCCGCG ((((((...)))))),-35.3,63.2
GTTCGCGAAAGCGTCAAC ((((((....)))..))),-9.05,28.1
GGTGGACGAAAGTCAACC (((.(((....))).))),-40.3,56.6
GCCTGCGGAAACGCAAGC ((.((((....)))).)),-18.5,48
GGGTGGGGAAACCCGTCC ((..(((....)))..)),-19,48.8
GGATCCGAAAGGATGTCC ((((((....)))..))),-12.5,35.2
GCAGCCCCGAAAGGGTGC (((..(((....)))))),-16.5,53.4
GATCTTCTTGAAGATC ((((((....)))))),-48,54
ACCCTGAAAAGGGT (((((....))))),-19.2,53.2
GCGATGCGAAAGCGACGC (((..((....))..))),-29.5,65.7
GCATCGCGAAAGCGGCGC ((..(((....)))..)),-21.2,57.3
GATCTTGCGAAGATC ((((((...)))))),-23.7,42.8
GAGGCCGGAAACGACCTC ((((.((....)).)))),-44.9,52.9
GCACTGCCGAAAGGCTGC (((..(((....)))))),-13.4,44.5
CGTCACGGAAACGTCACG (((.(((....))).))),-19.8,39.3
GATTGGCGAAAGCCGATC (((.(((....))).))),-25.8,56.8
GTCCCCGAAAGGGTTGAC ((((((....)))..))),-15.3,33.7
GCGTAAAACGC ((((...)))),-21.7,52.9
GATCATAGCAATGATC ((((((....)))))),-40.3,47.4

Sequence,folding enthalpy [1] [kcal/mol],Tm [2] [°C]
GCATGGCGAAAGCCCAGC ((..(((....)))..)),-12,46.3
GACAAGGGAAACCTTGCC (.(((((....))))).),-14.8,42
GATCAGTTGCCTGATC ((((((....)))))),-41.1,51.4
GGGGGTGGAAACATCCCC ((((.((....)).)))),-34.7,56.8
GCCGTGCGAAAGCAGAGC ((..(((....)))..)),-13.5,51.9
GGGCTACGAAAGTAACCC (((.(((....))).))),-36.6,52
GGCACCCGAAAGGGGCC (((.(((....)))))),-20.9,67.1
GCCCGCGAAAGCGTCGGC ((((((....)))..))),-17.9,56.5
GCGTAGGGAAACCTGTGC ((..(((....)))..)),-14.2,37.4
GCAAAGCGAAAGCTGTGC (((.(((....))).))),-41.6,54.4
GTGCAGGGAAACCCACAC (((..((....))..))),-19.2,32.4
GATCCGTCTGCGGATC ((((((....)))))),-44.5,61.1
GCGCTCGAAAGAGCCCGC ((((((....)))..))),-11.8,43.4
CGCGGTCGGAAACGAGCG (((..(((....)))))),-15.1,56.1
GGCTGGACGAAAGTCGCC (((..(((....)))))),-20.2,52.5
GCTCGTGCGAAAGCAAGC (((..(((....)))))),-7.01,45.5
GAAGCGGGAAACTGCTTC (((((.(....).))))),-40.4,53
GTGTTCGAAAGAACACAC ((((((....)))..))),-11.8,65
GCCCACGAAAGTGAAGGC ((((((....)))..))),-28.2,52.1
GGTTCCCGAAAGGGGACC (((.(((....))).))),-30.8,67.6
GTAAAAGGAAACTTTTGC (.(((((....))))).),-24.1,33.5
TGGTTGAAAAACCA (((((....))))),-15.1,47
GTCCTCGAAAGAGTGGAC ((((((....)))..))),-23.6,41.6

Sequence,folding enthalpy [1] [kcal/mol],Tm [2] [°C]
GGGAACGGAAACGTTTCC ((.((((....)))).)),-35.2,53.7
GCTGCGCGAAAGCGAAGC (((.(((....))).))),-29.7,69.1
GTGTACGAAAGTACAC ((((((....)))))),-29.7,69.1
GGATCTGGAAACAGATCC (((((((....))))))),-47.9,62.4
GATCAGGTGCCTGATC ((((((....)))))),-37,51.6
GATCAATGATTGATC ((((((...)))))),-29.9,40.6
GGCCACGGAAACGTGACC ((.((((....)))).)),-37.9,54.1
GATCCGGCGTCGGATC ((((((....)))))),-45.3,58.2
GCCTACCGAAAGGTGGGC (((.(((....))).))),-38.6,69.1
GCTCCCGAAAGGGAAAGC ((((((....)))..))),-16.6,51.7
GATCTTACCAAAGATC ((((((....)))))),-34.6,44.5
GACCAGGCGAAAGCCGTC (((..(((....)))))),-7.64,36.2
CCACTGAAAAGTGG (((((....))))),-25.3,54.5
GCCCGGCGAAAGCAAGGC (((..((....))..))),-18.6,59
GCGGCCTTCCGC ((((....)))),-19.9,57.9
GCGCCTCGAAAGAGCCGC (((.(((....))).))),-37.9,52.2
GCCTGCGAAAGCAAGGGC ((((((....)))..))),-18.7,61.3
GCACTGCGAAAGCAAAGC ((..(((....)))..)),-13.2,37.1
GATCCAAAACTGGATC ((((((....)))))),-31.6,45.6
CGCGGATTGCTCCGCG ((((((....)))))),-48.8,64.9
GCTTAGCGAAAGCGACGC ((.(.((....)).).)),-18.2,53.2
GATACCGAAAGGTGATC ((((((....))).))),-15.7,38.1
CGCTCGGAAACGATTGCG ((((((....)))..))),-25.4,39.8
